7 compounds from ChEMBL document CHEMBL4321862, “Application of Bivalent Bioisostere Concept on Design and Discovery of Potent Opioid Receptor Modulators” (J Med Chem, 2019) can be followed below.

Data set [1] deals with Mus musculus. The data set is described as follows: Inhibition of opioid-withdrawal symptom in morphine-pelleted Swiss Webster mouse assessed as reduction in escape jumps at 1 mg/kg, sc observed after 20 mins. Format: functional, organism-based. Summed up: (§1)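 Male Swiss Webster mice, n = 5, implanted with 75 mg morphine pellet at base of neck. After 72 h, 30 min habituation in observation chamber, then test compound s.c. Wet-dog shakes, escape jumps and paw tremors counted over 20 min.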

The test system of data set [2] is Mus musculus. Kind of data set: Inhibition of opioid-withdrawal symptom in morphine-pelleted Swiss Webster mouse assessed as reduction in wet dog shakes at 1 mg/kg, sc observed after 20 mins. Format: functional, organism-based. The gist of the method:
as §1

Data set [3] concerns Mus musculus. Kind of data set: Inhibition of opioid-withdrawal symptom in morphine-pelleted Swiss Webster mouse assessed as reduction in paw tremors at 1 mg/kg, sc observed after 20 mins. The format is functional, organism-based. The gist of the method: as §1
In data set [4] the target is Mu-type opioid receptor (Mus musculus) (UniProt P42866). Kind of data set: (§2) Agonist activity at mouse mu opioid receptor expressed in CHO cells assessed as inhibition of forskolin-induced cAMP formation incubated for 8 min followed by forskolin stimulation by ELISA. Format: functional, cell-based. Summed up: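 mMOR-CHO cells grown to confluency, pre-incubated 30 min at 37°C with 1 mM IBMX, 200 μM Ro 20-1724, bovine serum albumin and 20 mM HEPES (pH 7.2-7.5). Ligand then added with 10 μM forskolin for 8 min at 37°C. Media removed, cells rinsed with PBS, cAMP measured by ELISA. DMEM/F12 used as solvent throughout.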

Data set [5] deals with Mus musculus. Kind of data set: Inhibition of opioid-withdrawal symptom in morphine-pelleted Swiss Webster mouse assessed as reduction in paw tremors at 8 mg/kg, sc observed after 20 mins. Format: functional, organism-based. Summed up:
as §1

Data set [6] has as its target Kappa-type opioid receptor (Mus musculus, UniProt P33534). The data set is described as follows: Displacement of [3H]-[…] from mouse kappa opioid receptor expressed in CHO cells incubated for […] by competitive radioligand binding assay. The format is cell-based.
Data set [7] deals with Delta-type opioid receptor (Homo sapiens, UniProt P41143). The data set is described as follows: Displacement of [3H]-[…] from human delta opioid receptor expressed in CHO cells incubated for […] by competitive radioligand binding assay. Format: cell-based.
The target of data set [8] is T1, Mu-type opioid receptor (Mus musculus, UniProt P42866). The data set is described as follows: Agonist activity at recombinant mouse mu opioid receptor expressed in CHO cell membrane assessed as [35]-GTPgammaS binding incubated for […] by scintillation counting method.
The target of data set [9] is T1, Mu-type opioid receptor. Kind of data set: Antagonist activity at mouse mu opioid receptor expressed in CHO cells cotransfected with Galphaqi5 assessed as inhibition of DAMGO-induced increase in intracellular calcium concentration preincubated for 60 mins in Fluo4AM solution followed by compound addition and further incubated for 15 mins followed by DAMGO stimulation by Fluo4AM dye based assay. Format: functional, cell-based. The gist of the method: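 Gαqi5-transfected mMOR-CHO cells loaded 60 min with Fluo-4 AM/probenecid. Triplicate per concentration, at least three repeats, mean ± SEM. Naltrexone as control. IC50 by non-linear regression.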

Data set [10] concerns Mus musculus. The data set is described as follows: Inhibition of opioid-withdrawal symptom in morphine-pelleted Swiss Webster mouse assessed as reduction in wet dog shakes at 8 mg/kg, sc observed after 20 mins. The format is functional, organism-based. Summed up:
as §1

For data set [11], the target named is T1, Mu-type opioid receptor. The description is as §2. The format is functional, cell-based.
The test system of data set [12] is Mus musculus. Kind of data set: Inhibition of morphine-induced antinociceptive activity in Swiss Webster mouse assessed as decrease in latency to tail withdrawal at 10 mg/kg, sc administered 5 mins before morphine stimulation observed for 20 mins by warm water tail withdrawal assay. The format is functional, organism-based. The gist of the method: (§3)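 Male Swiss Webster mice, n ≥ 5, baseline latency 2–4 s. Test compound given s.c. 5 min before morphine 10 mg/kg. Tail immersion at 56 ± 0.1 °C 20 min after morphine, 10 s cutoff, %MPE per mouse.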

The nature of data set [13]: Selectivity index, ratio of Ki for human delta opioid receptor expressed in CHO cells to Ki for mouse mu opioid receptor expressed in CHO cells.
Data set [14] addresses T1, Mu-type opioid receptor. Kind of data set: Displacement of [3H]-Naloxone from mouse mu opioid receptor expressed in CHO cells incubated for […] by competitive radioligand binding assay. Format: cell-based.
A short description of data set [15]: Selectivity index, ratio of Ki for mouse kappa opioid receptor expressed in CHO cells to Ki for mouse mu opioid receptor expressed in CHO cells.
The test system of data set [16] is Mus musculus. Kind of data set: Inhibition of opioid-withdrawal symptom in morphine-pelleted Swiss Webster mouse assessed as reduction in escape jumps at 8 mg/kg, sc observed after 20 mins. The format is functional, organism-based. Summed up:
as §1

The test system of data set [17] is Mus musculus. The data set is described as follows: Inhibition of morphine-induced antinociceptive activity in subcutaneously dosed Swiss Webster mouse assessed as decrease in latency to tail withdrawal administered 5 mins before morphine stimulation observed for 20 mins by warm water tail withdrawal assay. The format is functional. The gist of the method: as §3

For data set [18], the target named is Mu-type opioid receptor (Mus musculus) (UniProt P42866). Kind of data set: Agonist activity at mouse mu opioid receptor expressed in CHO cells cotransfected with Galphaqi5 assessed as intracellular calcium level preincubated for 60 mins in Fluo4AM solution followed by compound addition by Fluo4AM dye based assay. Format: functional, cell-based.
The subject of data set [19] is Mus musculus. Kind of data set: Inhibition of opioid-withdrawal symptom in morphine-pelleted Swiss Webster mouse assessed as reduction in escape jumps at 50 mg/kg, sc observed after 20 mins. The format is functional, organism-based. The gist of the method: as §1
The nature of data set [20]: Toxicity in placebo-pelleted Swiss Webster mouse assessed as wet dog shakes at 20 mg/kg, sc observed after 20 mins. The format is organism-based. The conditions noted are these: in vivo. Summed up:
(§4)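 Male Swiss Webster mice, n = 5, placebo-pelleted. Tested 72 h after implantation, following 30 min chamber habituation. Compound given s.c.; wet-dog shakes, escape jumps and paw tremors counted over 20 min.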

Data set [21] concerns the target Mu-type opioid receptor (Mus musculus) (UniProt P42866). Kind of data set: Agonist activity at recombinant mouse mu opioid receptor expressed in CHO cell membrane assessed as [35]-GTPgammaS binding incubated for […] by scintillation counting method relative to DAMGO.
In data set [22] the test system is Mus musculus. Kind of data set: Inhibition of opioid-withdrawal symptom in morphine-pelleted Swiss Webster mouse assessed as reduction in paw tremors at 50 mg/kg, sc observed after 20 mins. The format is functional, organism-based. The gist of the method: as §1
Data set [23] in a line: Toxicity in placebo-pelleted Swiss Webster mouse assessed as escape jumps at 20 mg/kg, sc observed after 20 mins. The format is organism-based. The conditions noted are these: in vivo. The gist of the method: as §4
Data set [24] has as its system Mus musculus. The data set is described as follows: Inhibition of opioid-withdrawal symptom in morphine-pelleted Swiss Webster mouse assessed as reduction in wet dog shakes at 50 mg/kg, sc observed after 20 mins. The format is functional, organism-based. Summed up: as §1
A short description of data set [25]: Toxicity in placebo-pelleted Swiss Webster mouse assessed as paw tremors at 20 mg/kg, sc observed after 20 mins. Format: organism-based. The conditions noted are these: in vivo. The gist of the method: as §4
The target in data set [26] is Delta-type opioid receptor (Mus musculus, UniProt P32300). The data set is described as follows: Displacement of [3H]-diprenorphine from mouse delta opioid receptor expressed in CHO cells incubated for […] by competitive radioligand binding assay. The format is cell-based.
For data set [27], the system named is Mus musculus. The data set is described as follows: Antinociceptive activity in Swiss Webster mouse assessed as increase in latency to tail withdrawal at 10 mg/kg, sc observed for 20 mins by warm water tail withdrawal assay. The format is functional, organism-based. Summed up: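 Male Swiss Webster mice, 25–30 g, n = 5 per group, baseline tail latency 2–4 s accepted. Compound given s.c. in saline or water. Tail immersed in 56 ± 0.1 °C water 20 min post-dose, 10 s cutoff. %MPE = [(test − control)/(10 − control)] × 100. Saline and morphine as controls.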

SMILES strings stand for the structures. Active and inactive are the calls of the source.

As for `C=CCN1CC[C@]23c4c5ccc(O)c4O[C@H]2C(=O)CC[C@@]3(O)[C@H]1C5`, the inhibition result in data set [1], in data set [2] and in data set [3] was “Active” each time.
Take `C[C@@H](NC(=O)[C@@H](N)Cc1ccc(O)cc1)C(=O)NCC(=O)N(C)[C@@H](Cc1ccccc1)C(=O)NCCO`: the Emax in data set [4] is 82.4%.
`Cl.O=C(N[C@H]1CC[C@@]2(O)[C@H]3Cc4ccc(O)c5c4[C@@]2(CCN3CC2CC2)[C@H]1O5)c1cccc2ccsc12`: the inhibition result in [1], in [5], in [2], in data set [10], in data set [12] and in data set [16] was “Active” throughout. Further, the inhibition entry in data set [3] was “Active”. Also, the Ki is 2.65 nM in [6], 8.35 nM in [7] and 0.31 nM in data set [14]. The EC50 in data set [8] is 6.21 nM; in data set [11] (cho), “Not Active”. For the same compound, the concentration for half-maximal inhibition (IC50) in data set [9] worked out at 566 nM. Also, the “Ratio Ki” value in data set [13] was 26.9; in data set [15] it was 8.5. Besides, the AD50 in [17] came out at 0.29 mg/kg.
With `Cl.O=C(N[C@@H]1CC[C@@]2(O)[C@H]3Cc4ccc(O)c5c4[C@@]2(CCN3CC2CC2)[C@H]1O5)c1cccc2ccoc12`, the outcome in data set [18] was inactive. For the same compound, the inhibition entry in [1], in [19], in [2], in data set [22], in data set [12] and in data set [24] was “Active” throughout. Also, in [3], the inhibition result is “Active”. For the same compound, the Activity entry in [20], in [23] and in data set [25] was “Non-Toxic” throughout. Moreover, in [6], the Ki worked out at 0.81 nM. Further, the Emax in data set [21] came out at 27.3%; in data set [4], 35.7%. In data set [17], the AD50 was 0.18 mg/kg.
`Cl.O=C(N[C@H]1CC[C@@]2(O)[C@H]3Cc4ccc(O)c5c4[C@@]2(CCN3CC2CC2)[C@H]1O5)c1cccc2occc12`: in data set [18], the result was inactive. For the same compound, the inhibition result in [1], in [2], in data set [12] and in data set [3] was “Active” throughout. For the same compound, the Ki in data set [6] is 4.98 nM; in data set [7] it was 16.9 nM; in data set [14], 0.26 nM. The values for the EC50 in [8] and in data set [11] (read-out: EC50) were 0.77 nM and 80 nM, respectively. The IC50 in [9] was 50.7 nM. Moreover, the Emax in data set [21] was 10%; in [4], 18.9%. Also, the “Ratio Ki” value was 65 in data set [13] and 19.2 in [15]. In data set [17], the AD50 was 0.29 mg/kg.
Consider `Cl.O=C(N[C@H]1CC[C@@]2(O)[C@H]3Cc4ccc(O)c5c4[C@@]2(CCN3CC2CC2)[C@H]1O5)c1cccc2cc[nH]c12`, for which the Emax in [21] worked out at 19.1%. The Ki in data set [26] turned out to be 13.7 nM. In addition, in data set [17], the AD50 is 2.07 mg/kg.
For `Cl.O=C(N[C@@H]1CC[C@@]2(O)[C@H]3Cc4ccc(O)c5c4[C@@]2(CCN3CC2CC2)[C@H]1O5)c1cc2ccccc2s1`, the Ki in data set [6] was determined as 0.2 nM; in data set [7], 1.39 nM; in [14], 0.14 nM. Moreover, the EC50 in [8] worked out at 0.24 nM. In addition, in [21], the Emax was 59%. For the same compound, the “Ratio Ki” value was determined as 9.9 in data set [13] and 1.4 in [15]. In addition, in [27], the outcome was Active.
